Measurements: ChEMBL document CHEMBL4725271, “Design and synthesis of pyrazolo[3,4-d]pyrimidinone derivatives: Discovery of selective phosphodiesterase-5 inhibitors” (Bioorg Med Chem Lett, 2020)

Columns and labels:
Corpus cavernosum [1] = assay: Induction of smooth muscle relaxation in male albino rat corpus-cavernosum assessed as reduction in phenylephrine-induced contraction relative to sildenafil; format: functional
How it was run: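 Isolated penile corpus cavernosum strips from adult male albino rats anaesthetized with sodium pentobarbital (50mg/kg, i.v.), held in Krebs-Henseleit solution at 37°C aerated with carbogen under 1g initial tension. Equilibrated ~90 min with solution renewed every 15 min. Cumulative concentration-response curves in phenylephrine-contracted tissue, recorded isometrically.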

Corpus cavernosum [2] = assay: Induction of smooth muscle relaxation in male albino rat corpus-cavernosum assessed as reduction in phenylephrine-induced contraction; format: functional, tissue-based
[3] = target: cGMP-specific 3',5'-cyclic phosphodiesterase (Homo sapiens, UniProt O76074); assay: Inhibition of PDE5 (unknown origin)

Structure (SMILES)	Emax (Corpus cavernosum [1])	EC50 (Corpus cavernosum [2])	IC50 [3]
O=c1[nH]c(CNc2ccccc2O)nc2c1cnn2-c1ccccc1	125%	250 nM	–
COc1ccc(CNc2nc(N3CCO[C@H](CO)C3)ncc2C(=O)NCc2ccccn2)cc1Cl	–	–	32 nM
CCCCOc1ccccc1-c1nc2c(cnn2-c2ccccc2)c(=O)[nH]1	170%	630 nM	–
COc1ccc(CNc2nc(OCc3ccccn3)ncc2C(=O)NCc2ccccn2)cc1Cl	–	–	2.7 nM
COc1ccc(CNc2nc(OCc3ccccn3)ncc2C(=O)Nc2ncccn2)cc1Cl	–	–	12 nM
O=c1[nH]c(CNc2ccccc2O)nc2c1cnn2-c1ccc(Br)cc1	133%	5050 nM	–
COc1ccc(CNc2nc(OCc3ccccn3)ncc2C(=O)NCCCO)cc1Cl	–	–	13 nM
COc1ccc(CNc2nc(N3CCCC[C@H]3CO)ncc2C(=O)NCc2ccccn2)cc1Cl	–	–	54 nM
CC(C)Oc1ccccc1-c1nc2c(cnn2-c2ccccc2)c(=O)[nH]1	130%	500 nM	–
Nc1ccccc1NCc1nc2c(cnn2-c2ccc(Br)cc2)c(=O)[nH]1	148%	707 nM	–
COCCCNC(=O)c1cnc(OCc2ccccn2)nc1NCc1ccc(OC)c(Cl)c1	–	–	15 nM
COc1ccc(CNc2nc(N3CCC[C@H]3CO)ncc2C(=O)NCCCO)cc1Cl	–	–	6.6 nM
COc1ccc(CN=c2[nH]c(N3CCC[C@H]3CO)ncc2C(=O)NCc2ncccn2)cc1Cl (stereo in doubt; T6)	–	–	5.2 nM
CCCCOc1ccccc1-c1nc2c(cnn2-c2ccc(Br)cc2)c(=O)[nH]1	160%	4.89 nM	–
COc1ccc(CNc2nc(OCc3ccccn3)ncc2C(=O)OCc2ccccn2)cc1Cl	–	–	2.1 nM
CCCOc1ccccc1-c1nc2c(cnn2-c2ccccc2)c(=O)[nH]1	150%	234 nM	–
COc1ccc(CNc2nc(N3CCCC[C@H]3CO)ncc2C(=O)NCc2ncccn2)cc1Cl	–	–	63 nM
COc1ccc(CNc2nc(N3Cc4ccccc4C[C@@H]3CO)ncc2C(=O)NCc2ccccn2)cc1Cl	–	–	6.5 nM

Structure (SMILES)	Emax (Corpus cavernosum [1])	EC50 (Corpus cavernosum [2])	IC50 [3]
COc1ccc(CNc2nc(OCc3ccccn3)ncc2C(=O)NCCN2CCOCC2)cc1Cl	–	–	5.6 nM
Nc1ccccc1NCc1nc2c(cnn2-c2ccccc2)c(=O)[nH]1	113%	6800 nM	–
COc1ccc(CN(C)c2nc(OCc3ccccn3)ncc2C(=O)NCc2ccccn2)cc1Cl	–	–	85 nM
COc1ccc(CNc2nc(OCc3ccccn3)ncc2C(=O)N[C@H]2CC[C@@H](O)CC2)cc1Cl	–	–	3.5 nM
O=c1[nH]c(-c2ccccc2O)nc2c1cnn2-c1ccccc1	93%	500 nM	–
COc1ccc(CNc2nc(N3CCC[C@H]3CO)ncc2C(=O)N[C@H]2CC[C@H](O)CC2)cc1Cl	–	–	1.8 nM
COc1ccc(CNc2nc(N3CCC[C@@H]3CO)ncc2C(=O)NCc2ccccn2)cc1Cl	–	–	1.2 nM
O=C(O)c1ccccc1OCc1nc2c(cnn2-c2ccccc2)c(=O)[nH]1	–	223 nM	–
COc1ccc(CNc2nc(N3CCC[C@H]3CO)ncc2C(=O)NC[C@@H]2CN(C)CCO2)cc1Cl	–	–	6.1 nM
COc1ccc(CNc2nc(OCc3ccccn3)ncc2C(=O)NCCCCO)cc1Cl	–	–	12 nM
CCCOc1ccccc1-c1nc2c(cnn2-c2ccc(Br)cc2)c(=O)[nH]1	140%	830 nM	–
COc1ccc(CNc2nc(N(C)CCO)ncc2C(=O)NCc2ccccn2)cc1Cl	–	–	32 nM
COc1ccc(CN=c2[nH]c(N3CCC[C@H]3CO)ncc2C(=O)NCc2ncccn2)cc1Cl (stereo in doubt; T5)	–	–	25 nM
O=c1[nH]c(-c2ccccc2O)nc2c1cnn2-c1ccc(Br)cc1	167%	338 nM	–
COC(=O)c1ccccc1OCc1nc2c(cnn2-c2ccccc2)c(=O)[nH]1	130%	100 nM	–
CC(C)Oc1ccccc1-c1nc2c(cnn2-c2ccc(Br)cc2)c(=O)[nH]1	–	280 nM	–
COc1ccc(CNc2nc(OCc3ccccn3)ncc2C(=O)OCc2ncccn2)cc1Cl	–	–	4.2 nM
COc1ccc(CNc2nc(N3CCC(O)CC3)ncc2C(=O)NCc2ccccn2)cc1Cl	–	–	59 nM
